Legend:
KB3-1 = details: read-out: IC50 against KB3-1 cells; range for compounds 1 and 2 together; cited from earlier work
[1] = tested on: human breast cancer xenograft (MDA-MB-435); details: MDA-MB-435 human breast cancer xenograft, athymic nude mice; cited from earlier work
[2] = tested on: KBV-1 (overexpresses the efflux transporter MDR1); assay: MTT-microtiter plate tetrazolinium cytotoxicity assay; format: cell-based, human; details: inferred from cytotoxicity in KBV-1 versus parent KB3-1
[3] = tested on: KBH5.0 (overexpresses BCRP); assay: as above; format: cell-based, human; details: inferred from cytotoxicity in KBH5.0 versus parent KB3-1
[4] = tested on: d(TTAGGG)4 quadruplex DNA; assay: UV melting of quadruplex DNA; format: binding, human; details: range over 50 and 150 mM K+ and over the compounds named together
Method in brief: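 d(TTAGGG)4 at 5 μM strand, annealed at 90 °C for 5 min and slowly cooled over 4 h; test compound 20 μM. Buffer: 10 mM potassium phosphate, pH 7.5, plus KCl at 32 mM (50 mM K+) or 132 mM (150 mM K+). Absorbance read at 295 nm in 0.5 °C steps with 1 min equilibration. Ttran taken from the first-derivative minimum. ΔTtran is the shift against DNA alone, ±1.0 °C.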

[5] = qualitative statement of the introduction; no reference given; cited from earlier work
[6] = in vivo; cited from earlier work

Compound	substrate for MDR1 efflux transporter [2]	substrate for BCRP efflux transporter [3]	ΔTtran of quadruplex DNA (range given) [4]	also measured
CN(C)CCc1cc2cc(c1)CNC(=O)c1coc(n1)-c1coc(n1)-c1cccc(n1)-c1nc(co1)-c1nc(co1)C(=O)NC2 [Compound 2]				IC50 (KB3-1): 0.03 to 0.04 µM; %T/C value [1]: 27.7%
O=C1CNC(=O)c2coc(n2)-c2coc(n2)-c2cccc(c2)-c2cccc(c2)-c2nc(co2)-c2nc(co2)CN1 [Compound 16]	substrates	substrates	4.1–6.4 °C	
CC(C)[C@@H]1NC(=O)c2coc(n2)-c2coc(n2)-c2cccc(c2)-c2cccc(c2)-c2nc(co2)-c2nc(co2)CNC1=O [Compound 17]			4.1–6.4 °C	
O=C1N[C@@H](Cc2ccccc2)C(=O)NCc2coc(n2)-c2coc(n2)-c2cccc(c2)-c2cccc(c2)-c2nc(co2)-c2nc1co2 [Compound 18]			1.1–2.8 °C	
CC(C)(C)OC(=O)NCC[C@@H]1NC(=O)c2coc(n2)-c2coc(n2)-c2cccc(c2)-c2cccc(c2)-c2nc(co2)-c2nc(co2)CNC1=O [Compound 19]			1.1–2.8 °C	
NCC[C@@H]1NC(=O)c2coc(n2)-c2coc(n2)-c2cccc(c2)-c2cccc(c2)-c2nc(co2)-c2nc(co2)CNC1=O [Compound 20]	substrates	substrates	8.4–14.6 °C	
CN(C)CC[C@@H]1NC(=O)c2coc(n2)-c2coc(n2)-c2cccc(c2)-c2cccc(c2)-c2nc(co2)-c2nc(co2)CNC1=O [Compound 21]	substrates	substrates	8.4–14.6 °C	
CC(C)[C@@H]1NC(=O)c2coc(n2)-c2coc(n2)-c2coc(n2)[C@H](C(C)C)NC(=O)c2coc(n2)-c2coc(n2)-c2coc1n2 [HXDV]				aqueous solubility [5]: poor aqueous solubility
CC(C)[C@@H]1NC(=O)c2coc(n2)-c2coc(n2)-c2coc(n2)C/C=C/c2coc(n2)-c2coc(n2)-c2coc1n2 [METV]				aqueous solubility [5]: poor aqueous solubility
CC(C)[C@@H]1NC(=O)c2coc(n2)-c2coc(n2)-c2coc(n2)[C@H](CCN(C)C)NC(=O)c2coc(n2)-c2coc(n2)-c2coc1n2 [YAK-1-161]				well tolerated dose levels [6]: ≤ 45 mg/kg

Reference: publication PMC3949619 (Bioorganic & medicinal chemistry, 2013)
